PREPL inh – human PREPL enzyme inhibition | recombinant PREPL, fluorescence polarization activity-based probe | Q4J6C6 | inhibition, % at 5.96 µM | 320,000 tested, 0.68% active | AID 2751; in the data active = inhibition above about 43%;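 note: 0% = enzyme with DMSO and 100% = wells lacking enzyme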
Target sequence (Q4J6C6 whole entry, looked up): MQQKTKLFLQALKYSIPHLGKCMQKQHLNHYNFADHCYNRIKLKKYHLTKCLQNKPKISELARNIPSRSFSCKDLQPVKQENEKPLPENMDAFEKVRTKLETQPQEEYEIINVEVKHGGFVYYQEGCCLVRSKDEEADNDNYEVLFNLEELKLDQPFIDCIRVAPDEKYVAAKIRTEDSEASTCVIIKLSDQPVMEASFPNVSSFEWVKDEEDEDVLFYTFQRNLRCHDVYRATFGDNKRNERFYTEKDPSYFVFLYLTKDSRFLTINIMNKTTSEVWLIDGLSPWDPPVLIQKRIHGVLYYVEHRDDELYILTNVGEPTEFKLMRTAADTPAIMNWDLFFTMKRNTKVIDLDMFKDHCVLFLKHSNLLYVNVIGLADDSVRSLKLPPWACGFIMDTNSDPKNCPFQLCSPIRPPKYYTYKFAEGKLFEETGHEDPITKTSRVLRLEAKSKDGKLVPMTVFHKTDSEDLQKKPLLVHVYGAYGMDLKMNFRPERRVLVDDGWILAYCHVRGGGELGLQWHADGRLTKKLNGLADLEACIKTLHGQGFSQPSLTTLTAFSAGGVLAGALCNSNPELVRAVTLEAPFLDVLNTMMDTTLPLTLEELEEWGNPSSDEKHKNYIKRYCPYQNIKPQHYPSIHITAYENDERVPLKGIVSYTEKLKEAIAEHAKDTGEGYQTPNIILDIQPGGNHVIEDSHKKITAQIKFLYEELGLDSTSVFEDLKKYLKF
T cruzi inh – T. cruzi replication inhibition. inhibition, % (test concentration not listed). 300,000 tested, 1.4% active. T. cruzi beta-gal in NIH3T3, luminescence, 90 h;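 active = mean inhibition across valid replicates above about 55%, limit read from the data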;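 note: signal also drops with host cell toxicity which is not excluded here; 0% = plate median of DMSO wells and 100% = zero luminescence signal; higher percent means less beta-gal luminescence so fewer parasites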
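System: Mouse NIH/3T3 fibroblasts infected with β-gal-expressing T. cruzi Tulahuen C4 | Quantity: NIH/3T3 cells, 5,000 per well | Reagent: 5000 reporter trypomastigotes per well | Dosing: Compound pinned at 50 nL/well, DMSO | Schedule: 3 h host attachment, then at least 90 h co-culture | Detection: GalScreen luminescence, 60 min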
CSC inhib – cancer stem cell inhibition | cancer stem cell-like cells viability, luminescence | inhibition, % at 7.5 µM | 300,000 tested, 1.1% active; in the data active = inhibition above about 75%; tested in HMLE shEcad cells
Beta apoptosis – beta cell apoptosis inhibition. 300,000 tested, 0.8% active. INS-1E cytokine-induced death, ATP luminescence, 48 h; percent of positive-control rescue, neutral wells zero. protection from apoptosis, % (concentration not given with the values);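 active = Every replicate reaches about 75%, or at least half do and their mean reaches it too, limit read from the data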;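 note: 0% = cytokine-treated negative control wells and 100% = positive control rescue; higher means more ATP so stronger rescue from cytokine killing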
CHOP inhibitor – blocks CHOP induction under ER stress | CHO-K1 CHOP-promoter luciferase, tunicamycin-induced, 15-18 h | inhibition, % at 10 µM | 220,000 tested, 3.8% active | AID 2732;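 active = compounds that reduced the stress-induced luciferase reporter signal by more than about 70% of percent inhibition, limit read from the data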;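 note: 0% = tunicamycin plus vehicle and 100% = wells without tunicamycin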
NR3A LBD binder – modulators (binders) of human NR3A ligand-binding domain. NR3A LBD differential scanning fluorimetry, Tm shift; 0% = protein alone, 100% = glycine-bound protein. Tm shift relative to glycine control, % at 25 µM. 340,000 tested, 2.5% active. AID 1259313;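 active = melting temperature shift of at least 10% of the positive control shift, at one fixed dose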
Starred values were filed as active, the others as inactive; ? = inconclusive; . = no result given. Rows were chosen to be rich in hits. Some 6.7% of all compounds tested hit in one or more screens of this group.

SMILES	PREPL inh	T cruzi inh	CSC inhib	Beta apoptosis	CHOP inhibitor	NR3A LBD binder
Cc1ccccc1-c1nc(-c2ccc(NC(=O)c3ccc4c(c3)OCO4)cc2)no1	6.9	5.6	5.1	9.0	39.5	33.8*
O=C(Cc1ccccc1)Nc1nc(=O)c2ccccc2s1	-13.0	-0.3	-11.0	-1.1	20.0	-1.9
Cc1ccc(NC(=O)c2nc[nH]c2C(=O)NCCCNC(=O)c2[nH]cnc2C(=O)Nc2ccc(C)cc2)cc1	4.3	.	112.9*	37.9	.	7.2
CC(=O)Nc1ccc(S(=O)(=O)N(C)C2CCN(C)CC2)cc1	-6.1	10.2	-10.2	-1.6	.	-0.5
O=C1c2cccnc2C(=O)N1Cc1ccc(S(=O)(=O)N2CCOc3ccccc32)cc1	-0.2	12.0	-14.4	-9.3	.	-6.2
CN(C)CCCNc1c2c(nc3cc(-c4cccc(F)c4)nn13)CCC2	30.3	68.3*	4.0	-12.6	-9.1	-2.5
O=C(C1=C[C@H](c2ccc(C(F)(F)F)cc2)C[C@H](OCc2ccc(CO)cc2)O1)N1CCOCC1	28.7	13.7	-11.2	4.6	17.6	-1.1
COc1cc(/C=C(/C(=O)c2cccs2)c2nc3ccccc3[nH]2)cc(OC)c1O	14.5	52.5	77.2*	22.8	-90.2	-3.1
C[C@@H](NC(=O)c1nc[nH]c1C(=O)NCC(=O)OCc1ccccc1)c1ccccc1	-2.0	-3.1	-11.2	-2.8	.	-3.9
Cc1ccc(C)c(N2CCN(C(=O)CCc3nc(-c4ccccc4)no3)CC2)c1	.	.	.	.	.	15.4*
Cn1nnnc1Sc1ncnc2scc(-c3cccc4c3sc3ccccc34)c12	30.0	.	111.2*	2.9	.	-1.2
O=C(COc1ccc(/C=C\[N+](=O)[O-])cc1)N1CCOCC1	0.4	-3.6	13.0	9.8	85.1*	0.2
Cc1ccc(F)c(NC(=O)/C(C#N)=C(\O)c2ccc(C(C)(C)C)cc2)c1	-5.3	-2.2	79.1*	-2.1	-3.4	2.8
Cc1ccccc1C(=O)NNC(=O)Nc1ccccc1	3.6	-8.0	-9.0	0.9	0.8	.
Cc1noc(C)c1S(=O)(=O)Nc1ccc(C(=O)N2CCC(C)CC2)cc1	11.4	-2.6	1.7	-4.4	0.6	.
COCc1cc(CN2CCCC2)c(O)c2ncccc12	8.4	64.3*	36.3	4.8	.	-0.1
CCCC(=O)Nc1nn(C)c2nc3cc(C)ccc3cc12	11.9	-4.1	0.6	-0.9	.	.
Oc1ccc(CN2CCN(c3ccccc3)CC2)c2cccnc12	1.6	63.9*	-6.3	43.2	35.3	-19.9
Cc1cc(N2CCCCCC2)nc(-c2ccccc2O)n1	-2.6	30.4	23.1	-2.6	55.8	0.9
CCOC(=O)N1CCN(C(=O)COC(=O)c2cc(C)ccc2C)CC1	5.2	.	-18.1	-1.4	.	2.0
NC(=NC1CCCCC1)NS(=O)(=O)c1ccccc1	-0.2	-3.3	-20.2	3.3	.	-1.8
O=c1[nH]cnc(O)c1C(c1ccc([N+](=O)[O-])cc1)c1c(O)nc[nH]c1=O	-9.1	-6.3	-19.8	0.0	.	-1.2
OC12CCCCC1C(c1ccc3c(c1)OCO3)N(Cc1cccc(F)c1)CC2 (centres undefined)	.	28.0	.	.	60.7	-0.4
CCCCN1CC(COCc2ccccc2)Oc2cccc(OCCN3C(=O)[C@@H]4[C@H](C3=O)C3C=C[C@H]4C3)c2S1(=O)=O (some centres undefined)	.	.	.	.	.	1.6
O=C(/C=C/c1ccc2ccccc2n1)N1CCN(S(=O)(=O)c2ccc(F)cc2)CC1	14.1	3.6	23.5	-6.0	34.2	-2.3
SMILES	PREPL inh	T cruzi inh	CSC inhib	Beta apoptosis	CHOP inhibitor	NR3A LBD binder
O=C1c2cccc3c(Nc4ccccc4Cl)c([N+](=O)[O-])cc(c23)C(=O)N1CCO	37.7	59.3*	0.2	9.4	-16.9	-5.6
O=C(c1cc(-c2ccc(O)cc2)on1)N1CCN(c2ccccc2)CC1	2.5	-8.7	104.3*	-1.1	.	11.6*
C=CCCC(=O)Nc1nc(C)c(-c2csc(Nc3cc(OC)ccc3OC)n2)s1	15.1	7.1	?	4.3	75.3*	-1.8
NC(=S)NNC(=O)/C(=C/c1ccc(Br)cc1)NC(=O)c1ccccc1	-7.0	3.8	-5.5	1.0	-4.4	13.1*
O=C(OCCCc1cc2ccccc2c(=O)o1)c1ccc2c(c1)OCO2	-11.2	.	0.8	-6.8	.	4.0
COc1ccc(-c2nn(C)c(=O)c3ccccc23)cc1NC(=O)Cn1nc(C)c2ccccc2c1=O	-3.1	73.6*	-9.1	5.4	39.9	-2.5
O=C(CSc1ccccc1)Nc1ccc(S(=O)(=O)Nc2ncccn2)cc1	-5.3	-2.8	-8.6	-5.3	-10.3	-0.6
Oc1ccc(CN2CCC(Cc3ccccc3)CC2)c2cccnc12	.	50.1	.	.	64.8	-4.0
O=C(CN1c2ccccc2Sc2ccccc21)N/N=C/c1ccc([N+](=O)[O-])cc1	4.8	33.9	31.7	32.4	47.0	32.5*
Cc1ccccc1NC(=S)N/N=C/c1ccc(O)cc1O	6.4	48.6	69.7	86.8*	37.7	4.6
O=C1OC(c2ccc(F)cc2)=N/C1=C\c1ccc(Br)o1	8.3	4.1	-2.0	-5.7	73.1*	-0.5
Cc1ccnc(Nc2nc(-c3c(C)nc4sccn34)cs2)c1	24.1	34.8	16.7	13.9	-9.6	16.4*
CC(C)c1cc(CNC(=O)C2CCC(=O)N(CCc3ccc(Cl)cc3)C2)on1 (centres undefined)	11.3	-5.6	-7.8	4.3	.	2.5
Cc1ccc2ncccc2c1NC(=S)NC(=O)c1ccccc1	9.9	-16.7	-5.5	-4.4	13.6	-0.3
CN1CCN(C(=O)Nc2cccc(-c3ccccc3)c2)CC1	1.6	-3.7	1.9	-9.5	24.7	-0.2
O=C(NNc1cc(N2CCCC2)nc(N2CCCC2)n1)c1ccc([N+](=O)[O-])cc1	12.6	26.4	14.9	1.9	19.2	-0.5
COc1cc(NC(=O)CSc2ncnc3scc(-c4ccccc4)c23)c(C(=O)O)cc1OC	5.1	-2.8	-0.4	3.9	36.6	-3.1
Cc1ccc(NC(=O)CCCCCN2C(=O)c3ccccc3C2=O)nc1	-4.8	10.4	-4.4	-6.3	-0.8	-2.2
CCc1ccc(NC(=O)C(C)Sc2nnc(CN3CCCC3)o2)cc1 (centres undefined)	12.8	.	6.9	-4.3	.	2.5
Cc1cc(NC2CCCCC2)nc(-c2ccccc2O)n1	10.2	8.9	-1.8	-2.5	86.6*	-4.9
C[C@H]1[C@H](C)CC[C@]2(C)CC[C@]3(C)C(=CC(=O)C4[C@@]5(C)CC[C@H](O)C(C)(C)C5CC[C@]43C)[C@H]12 (some centres undefined)	2.3	.	98.2*	4.6	.	-25.2
COCc1nc(-c2ccc(-c3ccc(OC)cc3)nc2OC)no1	-2.9	-10.6	.	.	31.1	30.9*
COc1ccc(C(=O)NNC(=O)c2ccc(S(=O)(=O)N3CCCCC3)cc2)cc1	18.8	-26.3	-3.9	1.5	-3.2	2.1
O=C(/C=C/c1cccc([N+](=O)[O-])c1)Nc1cc(C(=O)O)cc(C(=O)O)c1	-2.7	-5.1	5.3	-5.4	-12.8	0.8
C=CCc1cc(C=O)cc(OC)c1OCc1ccc(Cl)cc1	0.6	16.0	8.7	.	-9.2	-2.6
